Assay results as given in ChEMBL document CHEMBL3739352, “Anticonvulsant activity, crystal structures, and preliminary safety evaluation of N-trans-cinnamoyl derivatives of selected (un)modified aminoalkanols” (Eur J Med Chem, 2016).
Activity calls are given as the source filed them. No cut-off for these calls is given here.

Assays:
[1] = Lipophilicity of the compound using 95% methanol in water at 1 mg/ml by RT-TLC analysis; type: physicochemical; settings: buffer
In short: (§1)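 Reversed-phase TLC with a methanol–water mobile phase at the stated methanol content (v/v). Compounds were spotted from 1 mg/mL methanol solutions after 1 h chamber saturation and located under UV light. Rf was measured and RM = log(1/Rf − 1) calculated.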

[2] = test system: Mus musculus; assay: Anticonvulsant activity in albino Carworth Farms No.1 mouse assessed as protection against subcutaneous dosed pentetrazol-induced seizures at 30 mg/kg, ip after 0.5 hrs; type: functional, organism-based
In short: (§2)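 Mouse i.p. screen in Carworth Farms No.1 albino mice at 30, 100 or 300 mg/kg in 0.5% methylcellulose. Testing was at 0.5 and 4 h after injection, by maximal electroshock or by subcutaneous pentetrazol challenge. Scoring was number protected / number used.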

[3] = test system: Mus musculus; assay: Neurotoxicity in albino Carworth Farms No.1 mouse at 300 mg/kg, ip after 0.5 hrs by rotarod test; type: toxicity, organism-based; settings: in vivo
In short: (§3)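 Mice (albino Carworth Farms No.1) were dosed i.p. at 30, 100 or 300 mg/kg in 0.5% methylcellulose. They were tested 0.5 and 4 h later on a 1-inch knurled rod rotating at 6 rpm. Neurotoxicity was scored if a mouse could not stay on the rod for at least 1 min in each of three trials. Results are given as animals toxic/animals tested, with deaths noted.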

[4] = test system: Mus musculus; assay: Anticonvulsant activity in albino Carworth Farms No.1 mouse assessed as protection against maximal electroshock-induced seizures at 100 mg/kg, ip after 0.5 hrs; type: functional, organism-based; in short: as §2
[5] = test system: Mus musculus; assay: Anticonvulsant activity in albino Carworth Farms No.1 mouse assessed as protection against maximal electroshock-induced seizures at 300 mg/kg, ip after 4 hrs; type: functional, organism-based; in short: as §2
[6] = Lipophilicity of the compound using 85% methanol in water at 1 mg/ml by RT-TLC analysis; type: physicochemical; settings: buffer; in short: as §1
[7] = test system: Mus musculus; assay: Anticonvulsant activity in albino Carworth Farms No.1 mouse assessed as protection against subcutaneous dosed pentetrazol-induced seizures at 100 mg/kg, ip after 0.5 hrs; type: functional, organism-based; in short: as §2
[8] = test system: Mus musculus; assay: Anticonvulsant activity in albino Carworth Farms No.1 mouse assessed as protection against subcutaneous dosed pentetrazol-induced seizures at 300 mg/kg, ip after 0.5 hrs; type: functional, organism-based; in short: as §2
[9] = Lipophilicity of the compound using 75% methanol in water at 1 mg/ml by RT-TLC analysis; type: physicochemical; settings: buffer; in short: as §1
[10] = Lipophilicity of the compound using 65% methanol in water at 1 mg/ml by RT-TLC analysis; type: physicochemical; settings: buffer; in short: as §1
[11] = Lipophilicity of the compound at 1 mg/ml by RT-TLC analysis relative to 0% methanol; type: physicochemical; settings: methanol/water
In short: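 Reversed-phase TLC used methanol–water mobile phases of 95–65% methanol. Compounds were applied from 1 mg/mL methanol solutions after 1 h chamber saturation, with UV detection. RM = log(1/Rf − 1) was calculated at each methanol level and extrapolated linearly (RM = RM0 + bC) to 0% methanol to give RM0.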

[12] = test system: Mus musculus; assay: Anticonvulsant activity in albino Carworth Farms No.1 mouse assessed as protection against subcutaneous dosed pentetrazol-induced seizures at 300 mg/kg, ip after 4 hrs; type: functional, organism-based; in short: as §2
[13] = test system: Mus musculus; assay: Anticonvulsant activity in albino Carworth Farms No.1 mouse assessed as protection against maximal electroshock-induced seizures at 30 mg/kg, ip after 4 hrs; type: functional, organism-based; in short: as §2
[14] = test system: Mus musculus; assay: Neurotoxicity in albino Carworth Farms No.1 mouse at 30 mg/kg, ip after 0.5 hrs by rotarod test; type: toxicity, organism-based; settings: in vivo; in short: as §3
[15] = test system: Mus musculus; assay: Anticonvulsant activity in albino Carworth Farms No.1 mouse assessed as protection against subcutaneous dosed pentetrazol-induced seizures at 30 mg/kg, ip after 4 hrs; type: functional, organism-based; in short: as §2
[16] = test system: Mus musculus; assay: Anticonvulsant activity in albino Carworth Farms No.1 mouse assessed as protection against maximal electroshock-induced seizures at 100 mg/kg, ip after 4 hrs; type: functional, organism-based; in short: as §2
[17] = test system: Mus musculus; assay: Anticonvulsant activity in albino Carworth Farms No.1 mouse assessed as protection against maximal electroshock-induced seizures at 30 mg/kg, ip after 0.5 hrs; type: functional, organism-based; in short: as §2
[18] = Lipophilicity of the compound using 90% methanol in water at 1 mg/ml by RT-TLC analysis; type: physicochemical; settings: buffer; in short: as §1
[19] = test system: Mus musculus; assay: Neurotoxicity in albino Carworth Farms No.1 mouse at 100 mg/kg, ip after 0.5 hrs by rotarod test; type: toxicity, organism-based; settings: in vivo; in short: as §3
[20] = test system: Mus musculus; assay: Anticonvulsant activity in albino Carworth Farms No.1 mouse assessed as protection against maximal electroshock-induced seizures at 300 mg/kg, ip after 0.5 hrs; type: functional, organism-based; in short: as §2
[21] = test system: Mus musculus; assay: Anticonvulsant activity in albino Carworth Farms No.1 mouse assessed as protection against subcutaneous dosed pentetrazol-induced seizures at 100 mg/kg, ip after 4 hrs; type: functional, organism-based; in short: as §2
[22] = test system: Mus musculus; assay: Neurotoxicity in albino Carworth Farms No.1 mouse at 100 mg/kg, ip after 4 hrs by rotarod test; type: toxicity, organism-based; settings: in vivo; in short: as §3
[23] = test system: Mus musculus; assay: Neurotoxicity in albino Carworth Farms No.1 mouse at 30 mg/kg, ip after 4 hrs by rotarod test; type: toxicity, organism-based; settings: in vivo; in short: as §3
[24] = test system: Mus musculus; assay: Neurotoxicity in albino Carworth Farms No.1 mouse at 300 mg/kg, ip after 4 hrs by rotarod test; type: toxicity, organism-based; settings: in vivo; in short: as §3

Q: Which Rm [1] does the source give for `CCC(COC(C)=O)NC(=O)/C=C/c1ccccc1` (configuration not stated) here?
A: -0.58

Q: And the Activity [2]?
A: inactive

Q: What about the Activity [3] of the same molecule?
A: Non-toxic

Q: And the Activity [4]?
A: inactive

Q: What about the Activity [5] of the same molecule?
A: inactive

Q: What about the Rm [6] of the same molecule?
A: -0.14

Q: And the Activity [7]?
A: inactive

Q: What about the Activity [8] of the same molecule?
A: inactive

Q: What about the Rm [9] of the same molecule?
A: -0.05

Q: What about the Rm [10] of the same molecule?
A: 0.29

Q: And the Rm [11]?
A: 2.118

Q: What about the Activity [12] of the same molecule?
A: inactive

Q: And the Activity [13]?
A: inactive

Q: What about the Activity [14] of the same molecule?
A: Non-toxic

Q: And the Activity [15]?
A: inactive

Q: What about the Activity [16] of the same molecule?
A: inactive

Q: And the Activity [17]?
A: inactive

Q: What about the Rm [18] of the same molecule?
A: -0.43

Q: And the Activity [19]?
A: Non-toxic

Q: And the Activity [20]?
A: inactive

Q: What about the Activity [21] of the same molecule?
A: inactive

Q: With `CC(=O)CNC(=O)/C=C/c1ccccc1` as the molecule, how does the Rm [1] read?
A: -0.63

Q: And the Activity [22]?
A: Non-toxic

Q: And the Activity [2]?
A: inactive

Q: What about the Activity [3] of the same molecule?
A: Non-toxic

Q: What about the Activity [4] of the same molecule?
A: inactive

Q: What about the Activity [5] of the same molecule?
A: inactive

Q: What about the Activity [23] of the same molecule?
A: Non-toxic

Q: What about the Rm [6] of the same molecule?
A: -0.33

Q: And the Activity [7]?
A: inactive

Q: What about the Activity [8] of the same molecule?
A: inactive

Q: What about the Rm [9] of the same molecule?
A: -0.21

Q: And the Rm [10]?
A: 0.05

Q: And the Rm [11]?
A: 1.478

Q: What about the Activity [12] of the same molecule?
A: inactive

Q: What about the Activity [13] of the same molecule?
A: inactive

Q: What about the Activity [14] of the same molecule?
A: Non-toxic

Q: And the Activity [15]?
A: inactive

Q: And the Activity [16]?
A: inactive

Q: And the Activity [17]?
A: inactive

Q: And the Rm [18]?
A: -0.52

Q: And the Activity [24]?
A: Non-toxic

Q: What about the Activity [19] of the same molecule?
A: Non-toxic

Q: What about the Activity [20] of the same molecule?
A: Active

Q: And the Activity [21]?
A: inactive

Q: For `CC(C)(CO)NC(=O)/C=C/c1ccccc1`, which Rm [1] is on record?
A: -0.63

Q: What about the Activity [22] of the same molecule?
A: Non-toxic

Q: What about the Activity [2] of the same molecule?
A: inactive

Q: And the Activity [3]?
A: Non-toxic

Q: What about the Activity [4] of the same molecule?
A: inactive

Q: What about the Activity [5] of the same molecule?
A: inactive

Q: And the Activity [23]?
A: Non-toxic

Q: What about the Rm [6] of the same molecule?
A: -0.25

Q: What about the Activity [7] of the same molecule?
A: inactive

Q: And the Activity [8]?
A: Active

Q: And the Rm [9]?
A: -0.14

Q: And the Rm [10]?
A: 0.29

Q: What about the Rm [11] of the same molecule?
A: 2.151

Q: And the Activity [12]?
A: inactive

Q: What about the Activity [13] of the same molecule?
A: inactive

Q: And the Activity [14]?
A: Non-toxic

Q: What about the Activity [15] of the same molecule?
A: inactive

Q: And the Activity [16]?
A: inactive

Q: And the Activity [17]?
A: inactive

Q: And the Rm [18]?
A: -0.5

Q: What about the Activity [24] of the same molecule?
A: Non-toxic

Q: What about the Activity [19] of the same molecule?
A: Non-toxic

Q: What about the Activity [20] of the same molecule?
A: Active

Q: What about the Activity [21] of the same molecule?
A: inactive

Q: For `O=C(/C=C/c1ccccc1)NCCCCCO`, which Rm [1] is on record?
A: -0.69

Q: What about the Activity [22] of the same molecule?
A: Non-toxic

Q: And the Activity [2]?
A: inactive

Q: What about the Activity [3] of the same molecule?
A: Non-toxic

Q: And the Activity [4]?
A: inactive

Q: What about the Activity [5] of the same molecule?
A: inactive

Q: What about the Activity [23] of the same molecule?
A: Non-toxic

Q: What about the Rm [6] of the same molecule?
A: -0.27

Q: And the Activity [7]?
A: inactive

Q: What about the Activity [8] of the same molecule?
A: inactive

Q: And the Rm [9]?
A: -0.18

Q: And the Rm [10]?
A: 0.19

Q: And the Rm [11]?
A: 1.983

Q: And the Activity [12]?
A: inactive

Q: And the Activity [13]?
A: inactive

Q: What about the Activity [14] of the same molecule?
A: Non-toxic

Q: And the Activity [15]?
A: inactive

Q: And the Activity [16]?
A: inactive

Q: And the Activity [17]?
A: inactive

Q: And the Rm [18]?
A: -0.52

Q: What about the Activity [24] of the same molecule?
A: Non-toxic

Q: What about the Activity [19] of the same molecule?
A: Non-toxic

Q: And the Activity [20]?
A: inactive

Q: What about the Activity [21] of the same molecule?
A: inactive

Q: With `COC(=O)C(NC(=O)/C=C/c1ccccc1)C(C)C` (racemic) as the molecule, how does the Rm [1] read?
A: -0.52

Q: And the Activity [22]?
A: Non-toxic

Q: What about the Activity [2] of the same molecule?
A: inactive

Q: What about the Activity [3] of the same molecule?
A: Non-toxic

Q: What about the Activity [4] of the same molecule?
A: inactive

Q: What about the Activity [5] of the same molecule?
A: inactive

Q: And the Activity [23]?
A: Non-toxic

Q: What about the Rm [6] of the same molecule?
A: -0.03

Q: And the Activity [7]?
A: inactive

Q: What about the Activity [8] of the same molecule?
A: inactive

Q: And the Rm [9]?
A: 0.05

Q: What about the Rm [10] of the same molecule?
A: 0.58

Q: And the Rm [11]?
A: 2.742

Q: And the Activity [12]?
A: inactive

Q: And the Activity [13]?
A: inactive

Q: And the Activity [14]?
A: Non-toxic

Q: And the Activity [15]?
A: inactive

Q: What about the Activity [16] of the same molecule?
A: inactive

Q: What about the Activity [17] of the same molecule?
A: inactive

Q: What about the Rm [18] of the same molecule?
A: -0.31

Q: What about the Activity [24] of the same molecule?
A: Non-toxic

Q: And the Activity [19]?
A: Non-toxic

Q: What about the Activity [20] of the same molecule?
A: Active

Q: What about the Activity [21] of the same molecule?
A: inactive
